Laboratory results as given in paper PMC9073044 (Saudi Journal of Biological Sciences, 2021).
Structures can show the parent of a compound that is named as a salt. Each block holds one molecule with its values, some of them ahead of it.

Key:
[1] = Caco-2 cells monolayer transport study; format: in vitro ADME; settings: human
Procedure, shortened: (§1)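 Caco-2 cells seeded at 1 × 10^5/cm2 on 0.33 cm2 transwell inserts and grown 21 days in DMEM with 20% FBS; TEER >300 Ω•cm2. Monolayers were preincubated 30 min in 37 ℃ HBSS with 10 mM HEPES. Test compound at 12, 120 and 1200 μg/mL was run bidirectionally, ± GF120918, for 2 h. […] Lucifer yellow (20 μg/mL, AP→BL, fluorescence) checked tight junctions.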

[2] = tested on: Caco-2 cells monolayer; test: Caco-2 cells monolayer transport study; format: in vitro ADME
Procedure, shortened: as §1

[3] = Cytotoxicity by MTT assay; format: cell-based; settings: human, Caco-2 cells
Procedure, shortened: (§2)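 MTT assay: Caco-2 cells seeded at 5 × 10^3 per well in 96-well plates and incubated 24 h. Medium was replaced with test compound (12, 120 or 1200 μg/mL) for 24 h. MTT was then added for 4 h, the supernatant removed, formazan dissolved in DMSO, and absorbance read at 630 nm.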

[4] = tested on: Caco-2 cells; test: Cytotoxicity by MTT assay; format: cell-based; settings: lamivudine 12, 120 and 1200 μg/mL, 24 h
Procedure, shortened: as §2

[5] = tested on: rats intestine; test: In-situ single-pass intestinal perfusion; format: in vivo, SD rats
[6] = ref Du et al., 2019, Yuen et al., 1995; cited from earlier work
[7] = tested on: human DNA polymerase; settings: ref Reis et al., 2013; cited from earlier work
[8] = Caco-2, with GF120918 (elacridar), 10 μM

Molecule: Nc1nc2c(ncn2COCCO)c(=O)[nH]1 [Acyclovir]
Papp A→B at 2 h ([1]; Caco-2): 0.081 ± 0.011 ×10⁻⁶ cm/s

Molecule: C[C@H]1O[C@@H](O[C@H]2[C@@H](O)C[C@H](O[C@H]3[C@@H](O)C[C@H](O[C@H]4CC[C@@]5(C)[C@H](CC[C@@H]6[C@@H]5C[C@@H](O)[C@]5(C)[C@@H](C7=CC(=O)OC7)CC[C@]65O)C4)O[C@@H]3C)O[C@@H]2C)C[C@H](O)[C@@H]1O [Digoxin]
Papp A→B at 2 h ([1]; Caco-2): 0.09 ± 0.005 ×10⁻⁶ cm/s | Papp B→A at 2 h, 30 μg/mL ([1]; Caco-2): 11.9 ± 0.312 ×10⁻⁶ cm/s | efflux ratio at 2 h, 30 μg/mL ([1]; Caco-2): 133 | Papp A→B at 2 h, 30 μg/mL [1, 8]: 3.59 ± 0.128 ×10⁻⁶ cm/s | Papp B→A at 2 h, 30 μg/mL [1, 8]: 5.15 ± 0.058 ×10⁻⁶ cm/s | efflux ratio at 2 h, 30 μg/mL [1, 8]: 1.43

Now from value to molecule, other results behind:

Papp A→B at 2 h, 12 μg/mL ([1]; Caco-2): 0.296 ± 0.005 ×10⁻⁶ cm/s | Papp A→B at 2 h, 120 μg/mL ([1]; Caco-2): 0.297 ± 0.015 ×10⁻⁶ cm/s | Papp A→B at 2 h, 1200 μg/mL ([1]; Caco-2): 0.285 ± 0.011 ×10⁻⁶ cm/s | Papp B→A at 2 h, 12 μg/mL ([1]; Caco-2): 0.788 ± 0.044 ×10⁻⁶ cm/s | Papp B→A at 2 h, 120 μg/mL ([1]; Caco-2): 0.77 ± 0.027 ×10⁻⁶ cm/s | Papp B→A at 2 h, 1200 μg/mL ([1]; Caco-2): 0.737 ± 0.009 ×10⁻⁶ cm/s | Papp A→B at 2 h, 12 μg/mL [1, 8]: 0.307 ± 0.008 ×10⁻⁶ cm/s | Papp A→B at 2 h, 120 μg/mL [1, 8]: 0.322 ± 0.007 ×10⁻⁶ cm/s | Papp A→B at 2 h, 1200 μg/mL [1, 8]: 0.293 ± 0.004 ×10⁻⁶ cm/s | Papp B→A at 2 h, 12 μg/mL [1, 8]: 0.548 ± 0.011 ×10⁻⁶ cm/s | Papp B→A at 2 h, 120 μg/mL [1, 8]: 0.519 ± 0.008 ×10⁻⁶ cm/s | Papp B→A at 2 h, 1200 μg/mL [1, 8]: 0.531 ± 0.012 ×10⁻⁶ cm/s | permeability in BCS ([2]; from Papp on Caco-2 cells monolayer, between high- and low-permeability controls): moderate-permeability | permeability in BCS ([5]; from Peff in SPIP): moderate permeability
Molecule: Nc1ccn([C@@H]2CS[C@H](CO)O2)c(=O)n1 [Lamivudine]
viability at 24 h, 1200 μg/mL [3]: > 80% | growth ability of Caco-2 cells [4]: did not significantly affect | bioavailability [6]: exceed 80% | affinity in human DNA polymerase [7]: low affinity

Papp A→B at 2 h ([1]; Caco-2): 16 ± 0.652 ×10⁻⁶ cm/s | Peff ([5]; control drugs, perfusion concentration 120 μg/mL, mean ± SD, n = 6): 6.13 ± 2.49 ×10^-5 cm/s
Molecule: COCCc1ccc(OCC(O)CNC(C)C)cc1 (stereo not shown) [Metoprolol tartrate]

%lucifer yellow ([2]; lucifer yellow 20 μg/mL, AP-BL, without GF120918, 2 h): 0.81 ± 0.03%
Molecule: Lucifer yellow
